Results on six molecules are retold here after article PMC9643332 (Bioorganic Chemistry, 2022).

Experiment [1] addresses T1, SARS-CoV-2 3CL^pro (Severe acute respiratory syndrome coronavirus 2, UniProt P0DTD1). The experiment is described as follows: biochemical. The conditions noted are these: for inhibition at 100 µM: read-out: inhibition against SARS-CoV-2 3CLpro. It counts as biochemical.
Experiment [2] addresses Dipeptidyl peptidase IV (DPP-IV) (Homo sapiens, UniProt P27487). The experiment is described as follows: Human protease selectivity: DPP-IV inhibition in human plasma with GP-BAN probe. The conditions noted are these: 0, 1, 10, 100 μM. It counts as biochemical. The method in brief: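 Human plasma served as the DPP-IV source and was incubated 1 h with test compound at 0, 1, 10 or 100 μM in 0.1 M PBS, pH 7.4, 1 mM EDTA. Adding the DPP-IV-selective fluorogenic probe at 100 µM started the reaction. Fluorescence (ex 430 nm, em 535 nm) was read immediately over 20 min.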

A further experiment deals with HCoV-229E 3CL^pro (Human coronavirus 229E, UniProt P0C6X1). The experiment is described as follows: biochemical.
Chain of HCoV-229E 3CL^pro (P0C6X1 2966-3267): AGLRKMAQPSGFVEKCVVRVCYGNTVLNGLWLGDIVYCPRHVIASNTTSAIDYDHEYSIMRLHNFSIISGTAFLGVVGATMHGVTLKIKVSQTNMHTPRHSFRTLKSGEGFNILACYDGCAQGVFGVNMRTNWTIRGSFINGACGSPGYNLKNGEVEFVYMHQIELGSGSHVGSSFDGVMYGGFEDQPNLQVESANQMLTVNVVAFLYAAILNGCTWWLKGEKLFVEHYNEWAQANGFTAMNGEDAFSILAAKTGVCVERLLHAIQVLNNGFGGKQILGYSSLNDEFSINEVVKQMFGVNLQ
Experiment [3] addresses T1, SARS-CoV-2 3CL^pro. The experiment is described as follows: Enzymatic inhibition assay in the presence of DTT or GSH. It counts as biochemical. The conditions noted are these: 10 μM compound. The method in brief:
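The thiol-dependence FRET assay preincubated SARS-CoV-2 3CLpro with test compound in reaction buffer (0.1 M PBS, 1 mM EDTA, pH 7.4), with 4 mM DTT or 1 mM GSH, or without either.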

The test system of the next experiment is SARS-CoV-2. The conditions noted are these: Huh7-ACE2, HeLa-ACE2 and A549-ACE2 cells; in the micromolar range, similar to Remdesivir; cited from earlier work.
Experiment [4] concerns the target T2, human chymotrypsin C (CTRC) (Homo sapiens, UniProt Q99895).
T2 sequence (Q99895 30-268): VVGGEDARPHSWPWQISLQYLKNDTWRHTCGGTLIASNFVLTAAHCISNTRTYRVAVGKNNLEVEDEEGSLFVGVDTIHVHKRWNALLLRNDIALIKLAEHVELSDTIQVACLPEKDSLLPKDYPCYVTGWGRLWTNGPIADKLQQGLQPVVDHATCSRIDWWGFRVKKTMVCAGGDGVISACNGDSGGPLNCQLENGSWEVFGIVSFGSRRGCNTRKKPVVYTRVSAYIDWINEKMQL
The experiment is described as follows: Human protease selectivity: CTRC inhibition. Format: biochemical. Conditions: 0, 1, 10, 100 μM.

In experiment [5] the target is T1, SARS-CoV-2 3CL^pro. The experiment is described as follows: Fluorescence quenching assay. The conditions noted are these: 3 μM 3CLpro. It counts as binding.
The target of experiment [6] is T1, SARS-CoV-2 3CL^pro. The experiment is described as follows: CD spectroscopy, secondary structure content by CDNN. The conditions noted are these: 20 μM 3CLpro.
Experiment [7] has as its target T1, SARS-CoV-2 3CL^pro. It counts as biochemical.

Usually IC50 stands for the concentration at which inhibition is half-maximal. Usually inhibition stands for how much of the control response was suppressed.

Entries after “also recorded” stand apart in the source; their conditions may differ.

Chain of Dipeptidyl peptidase IV (DPP-IV) (P27487 39-766): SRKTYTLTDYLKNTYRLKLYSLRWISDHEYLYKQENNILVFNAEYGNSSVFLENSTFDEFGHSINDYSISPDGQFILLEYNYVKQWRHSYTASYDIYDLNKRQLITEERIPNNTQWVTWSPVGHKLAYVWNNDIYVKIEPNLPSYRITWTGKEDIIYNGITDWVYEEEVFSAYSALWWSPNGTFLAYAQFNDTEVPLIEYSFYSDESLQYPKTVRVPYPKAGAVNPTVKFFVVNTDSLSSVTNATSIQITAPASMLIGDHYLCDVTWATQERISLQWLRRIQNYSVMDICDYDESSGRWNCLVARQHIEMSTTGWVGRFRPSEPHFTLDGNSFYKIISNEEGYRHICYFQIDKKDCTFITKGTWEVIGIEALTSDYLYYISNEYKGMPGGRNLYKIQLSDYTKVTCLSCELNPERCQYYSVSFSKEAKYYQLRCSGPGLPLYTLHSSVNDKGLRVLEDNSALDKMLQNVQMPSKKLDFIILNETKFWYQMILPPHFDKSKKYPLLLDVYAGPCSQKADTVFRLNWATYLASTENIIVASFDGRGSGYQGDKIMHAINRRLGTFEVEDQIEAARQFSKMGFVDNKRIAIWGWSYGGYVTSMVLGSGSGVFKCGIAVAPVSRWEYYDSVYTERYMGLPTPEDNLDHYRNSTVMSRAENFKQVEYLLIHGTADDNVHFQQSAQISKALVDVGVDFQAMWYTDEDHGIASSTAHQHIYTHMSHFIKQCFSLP

`CCCCCCCCCCCCCCCC[N+](C)(C)Cc1ccccc1` [Cetalkonium chloride]: at SARS-CoV-2 3CL^pro [1], the IC50 came out at 3.5 ± 0.47 µM and the inhibition at 100 µM was greater than 90%.

For the molecule `CCCCCCCCCCCCCCCC[N+](C)(C)C` [Cetrimonium bromide], at SARS-CoV-2 3CL^pro [1], the IC50 turned out to be 12.8 ± 0.63 µM and the “inhibition of protease activity in primary screening” value (from here on “inhibition of protease activity”) is “significantly inhibit”.

`C[N+](C)(C)CCCCCCCCCC[N+](C)(C)C` [Decamethonium bromide]: on SARS-CoV-2 3CL^pro [1], the IC50 is greater than 100 µM. For the same molecule, on SARS-CoV-2 3CL^pro [1] (100 µM), the “inhibition against SARS-CoV-2 3CLpro” value was “no inhibitory activity”.

In the case of `CCCCCCCCCCCC[N+](C)(C)CCOc1ccccc1` [Domiphen bromide], at SARS-CoV-2 3CL^pro [1], half-maximal inhibition (IC50) required 45.9 ± 16.5 µM and the inhibition at 100 µM is greater than 90%.

As to `CCCCCCCCOc1ccccc1C(=O)Nc1ccc(C(=O)OCC[N+](C)(CC)CC)cc1` [Otilonium bromide], at SARS-CoV-2 3CL^pro [1], half-maximal inhibition (IC50) required 27.7 ± 0.33 µM and the “inhibition of protease activity” value is listed as “significantly inhibit”.

On to `CCCCCCCCCCCCCCCC[N+](C)(C)CCN(Cc1ccc(OC)cc1)c1ncccn1` [Thonzonium bromide], for which the “inhibitory activity towards DPP-IV” value in experiment [2] is given as “didn’t exhibit inhibitory activity; also recorded: did not show measurable activity; also recorded: does not inhibit”. Moreover, half-maximal inhibition on HCoV-229E 3CL^pro (IC50) was put at 6.47 µM. Besides, at SARS-CoV-2 3CL^pro [3] (1 mM GSH), the “inhibition against SARS-CoV-2 3CLpro in the presence of GSH” value is recorded as “potent inhibition”. Also, on SARS-CoV-2 3CL^pro [3] (4 mM DTT), the “inhibition against SARS-CoV-2 3CLpro in the presence of DTT” value is “potent inhibition”. Moreover, the “antiviral effect against SARS-CoV-2 in cells” value in the experiment on SARS-CoV-2 is listed as “effective against SARS-CoV-2”. Besides, the “inhibitory activity towards CTRC” value in [4] is “didn’t exhibit inhibitory activity; also recorded: did not show measurable activity; also recorded: does not inhibit”. In addition, the “KSV (Stern-Volmer quenching constant)” value on SARS-CoV-2 3CL^pro [5] turned out to be 39600 L/mol. For the same molecule, at SARS-CoV-2 3CL^pro [5] (τ0 about 10^-8 s), the “Kq (bimolecular quenching rate constant)” value is 3.96e+12 M⁻¹ s⁻¹. Further, on SARS-CoV-2 3CL^pro [6] (50 μM Thonzonium bromide), the “Antiparallel (%)” value amounted to 18.60%, the “Parallel (%)” value is on record as 6.30%, the “Random coil (%)” value is reported as 30.70% and the “Total sum (%)” value was 95.40%. At SARS-CoV-2 3CL^pro [6] (50 μM Thonzonium bromide), the “α-helix (%)” value stood at 25.50% and the “β-turn (%)” value is given as 14.20%. On SARS-CoV-2 3CL^pro [6] (100 μM Thonzonium bromide), the “Antiparallel (%)” value is recorded as 22.00%, the “Parallel (%)” value worked out at 6.20%, the “Random coil (%)” value stood at 32.20% and the “Total sum (%)” value is listed as 96.10%. Besides, at SARS-CoV-2 3CL^pro [6] (100 μM Thonzonium bromide), the “α-helix (%)” value worked out at 20.20% and the “β-turn (%)” value is 15.50%. Further, at SARS-CoV-2 3CL^pro [6] (200 μM Thonzonium bromide), the “Antiparallel (%)” value came to 33.60%, the “Parallel (%)” value turned out to be 6.30%, the “Random coil (%)” value was determined as 34.00% and the “Total sum (%)” value worked out at 102.10%. In addition, at SARS-CoV-2 3CL^pro [6] (200 μM Thonzonium bromide), the “α-helix (%)” value is recorded as 12.30% and the “β-turn (%)” value came out at 15.90%. Further, the type of inhibition entry on SARS-CoV-2 3CL^pro [7] is reported as “non-competitive inhibitor”. Moreover, the “inhibition of protease activity” value against SARS-CoV-2 3CL^pro [1] is reported as “significantly inhibit”.
